Assay results from ChEMBL document CHEMBL1142894, “Preparation of 5-aryl-3-alkylthio-l,2,4-triazoles and corresponding sulfones with antiinflammatory-analgesic activity” (Bioorg Med Chem, 2007).
Activity calls are given as the source filed them. No cut-off for these calls is given here.

Columns and labels:
Mus musculus [1] = test: Antiinflammatory activity against carrageenan-induced paw edema in Swiss albino mouse assessed as swelling thickness at 25 mg/kg, po after 180 mins; format: functional
Summary of the method: (§1)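 Oral dosing in 0.5% CMC; vehicle to controls. Then carrageenan (0.5 mg/25 ll, freshly suspended in 154 mM saline) injected into the right hind paw subplantar tissue; saline into the left paw. Right-left footpad thickness difference measured by dial gauge calliper every 90 min over 6 h. Inhibition % is relative to vehicle control. n = 6; mean ± SEM.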

Mus musculus [2] = test: Analgesic activity against p-benzoquinone-induced abdominal constriction in Swiss albino mouse assessed as number of writhings at 50 mg/kg, po; format: functional, Abdomen
Summary of the method: (§2)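 Test samples given orally in 0.5% CMC; vehicle to controls. 60 min later, 2.5% (v/v) p-benzoquinone in distilled water, 0.1 ml/10 g, given i.p. Mice housed singly; writhes counted for 15 min starting 5 min after injection. Activity is % change from vehicle controls. n = 6; mean ± SEM.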

Mus musculus [3] = test: Gastric-ulcerogenic effect in Swiss albino mouse assessed as lesions at 50 mg/kg, po; format: functional, organism-based; set-up: dose 50 mg/kg
Summary of the method: (§3)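 Mice killed under deep ether anesthesia 3 h after the writhing test; the oral dose in 0.5% CMC was the one used in that test. Stomachs removed, opened along the great curvature and examined under a dissecting microscope for lesions or bleeding. Reported as ratio of ulceration; n = 6.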

Mus musculus [4] = test: Analgesic activity against p-benzoquinone-induced abdominal constriction in Swiss albino mouse assessed as number of writhings at 200 mg/kg, po; format: functional, Abdomen; summary of the method: as §2
Mus musculus [5] = test: Antiinflammatory activity against carrageenan-induced paw edema in Swiss albino mouse assessed as swelling thickness at 25 mg/kg, po after 90 mins; format: functional; summary of the method: as §1
Mus musculus [6] = test: Inhibition of carrageenan-induced paw edema in Swiss albino mouse at 50 mg/kg, po after 90 mins relative to control; format: functional; settings: 1.5 h
Summary of the method: (§4)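 Mice, n = 6 per group. Test agent given orally as a suspension in 0.5% sodium CMC in distilled water; controls received vehicle only. Afterwards, 0.5 mg/25 ll carrageenan in saline (154 mM NaCl) injected subplantar into the right hind paw, saline into the left. Right-minus-left footpad thickness measured by dial gauge caliper every 90 min for 6 h. Inhibition is relative to vehicle-control group means.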

Mus musculus [7] = test: Inhibition of p-benzoquinone-induced writhing in Swiss albino mouse at 200 mg/kg, po relative to control; format: functional
Summary of the method: (§5)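 Mice, n = 6 per group, dosed orally with a suspension in 0.5% sodium CMC. 60 min later, 0.1 ml/10 g of 2.5% […] p-benzoquinone in distilled water given ip. Abdominal writhes counted per animal for 15 min, starting 5 min after injection. Expressed as % change in mean writhing count versus vehicle controls.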

Mus musculus [8] = test: Antiinflammatory activity against carrageenan-induced paw edema in Swiss albino mouse assessed as swelling thickness at 200 mg/kg, po after 270 mins; format: functional; summary of the method: as §1
Mus musculus [9] = test: Inhibition of carrageenan-induced paw edema in Swiss albino mouse at 100 mg/kg, po after 270 mins relative to control; format: functional; settings: 4.5 h; summary of the method: as §1
Mus musculus [10] = test: Antiinflammatory activity against carrageenan-induced paw edema in Swiss albino mouse assessed as swelling thickness at 200 mg/kg, po after 90 mins; format: functional; summary of the method: as §1
Mus musculus [11] = test: Antiinflammatory activity against carrageenan-induced paw edema in Swiss albino mouse assessed as swelling thickness at 25 mg/kg, po after 270 mins; format: functional; summary of the method: as §1
Mus musculus [12] = test: Inhibition of carrageenan-induced paw edema in Swiss albino mouse at 50 mg/kg, po after 270 mins relative to control; format: functional; settings: 4.5 h; summary of the method: as §4
Mus musculus [13] = test: Antiinflammatory activity against carrageenan-induced paw edema in Swiss albino mouse assessed as swelling thickness at 100 mg/kg, po after 360 mins; format: functional; summary of the method: as §1
Mus musculus [14] = test: Acute toxicity in Swiss albino mouse assessed as lethal effect at 100 mg/kg/day, po after 72 hrs; format: organism-based; set-up: route oral; settings: in vivo
Summary of the method: (§6)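 Oral single dose suspended in 0.5% carboxymethylcellulose, given after a 24 h fast; food and water returned 1 h after dosing. Vehicle-only controls. Mice observed at 1 h, then once daily for 72 h, for toxic signs and mortality.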

Mus musculus [15] = test: Inhibition of p-benzoquinone-induced writhing in Swiss albino mouse at 50 mg/kg, po relative to control; format: functional; summary of the method: as §5
Mus musculus [16] = test: Antiinflammatory activity against carrageenan-induced paw edema in Swiss albino mouse assessed as swelling thickness at 100 mg/kg, po after 90 mins; format: functional; summary of the method: as §1
Mus musculus [17] = test: Antiinflammatory activity against carrageenan-induced paw edema in Swiss albino mouse assessed as swelling thickness at 50 mg/kg, po after 180 mins; format: functional; summary of the method: as §1
Mus musculus [18] = test: Acute toxicity in Swiss albino mouse assessed as lethal effect at 50 mg/kg/day, po after 72 hrs; format: organism-based; set-up: route oral; settings: in vivo; summary of the method: as §6
Mus musculus [19] = test: Antiinflammatory activity against carrageenan-induced paw edema in Swiss albino mouse assessed as swelling thickness at 200 mg/kg, po after 360 mins; format: functional; summary of the method: as §1
Mus musculus [20] = test: Antiinflammatory activity against carrageenan-induced paw edema in Swiss albino mouse assessed as swelling thickness at 50 mg/kg, po after 360 mins; format: functional; summary of the method: as §1
Mus musculus [21] = test: Inhibition of carrageenan-induced paw edema in Swiss albino mouse at 50 mg/kg, po after 180 mins relative to control; format: functional; settings: 3 h; summary of the method: as §1
Mus musculus [22] = test: Antiinflammatory activity against carrageenan-induced paw edema in Swiss albino mouse assessed as swelling thickness at 50 mg/kg, po after 270 mins; format: functional; summary of the method: as §1
Mus musculus [23] = test: Acute toxicity in Swiss albino mouse assessed as lethal effect at 25 mg/kg/day, po after 72 hrs; format: organism-based; set-up: route oral; settings: in vivo; summary of the method: as §6
Mus musculus [24] = test: Analgesic activity against p-benzoquinone-induced abdominal constriction in Swiss albino mouse assessed as number of writhings at 25 mg/kg, po; format: functional, Abdomen; summary of the method: as §2
Mus musculus [25] = test: Antiinflammatory activity against carrageenan-induced paw edema in Swiss albino mouse assessed as swelling thickness at 25 mg/kg, po after 360 mins; format: functional; summary of the method: as §1
Mus musculus [26] = test: Inhibition of p-benzoquinone-induced writhing in Swiss albino mouse at 100 mg/kg, po relative to control; format: functional; summary of the method: as §5
Mus musculus [27] = test: Inhibition of carrageenan-induced paw edema in Swiss albino mouse at 100 mg/kg, po after 360 mins relative to control; format: functional; settings: 6 h; summary of the method: as §1
Mus musculus [28] = test: Inhibition of carrageenan-induced paw edema in Swiss albino mouse at 50 mg/kg, po after 360 mins relative to control; format: functional; settings: 6 h; summary of the method: as §4
Mus musculus [29] = test: Gastric-ulcerogenic effect in Swiss albino mouse assessed as lesions at 100 mg/kg, po; format: functional, organism-based; set-up: dose 100 mg/kg; summary of the method: as §3
Mus musculus [30] = test: Antiinflammatory activity against carrageenan-induced paw edema in Swiss albino mouse assessed as swelling thickness at 100 mg/kg, po after 180 mins; format: functional; summary of the method: as §1
Mus musculus [31] = test: Analgesic activity against p-benzoquinone-induced abdominal constriction in Swiss albino mouse assessed as number of writhings at 100 mg/kg, po; format: functional, Abdomen; summary of the method: as §2
Mus musculus [32] = test: Antiinflammatory activity against carrageenan-induced paw edema in Swiss albino mouse assessed as swelling thickness at 50 mg/kg, po after 90 mins; format: functional; summary of the method: as §1
Mus musculus [33] = test: Inhibition of p-benzoquinone-induced writhing in Swiss albino mouse at 25 mg/kg, po relative to control; format: functional; summary of the method: as §5
Mus musculus [34] = test: Antiinflammatory activity against carrageenan-induced paw edema in Swiss albino mouse assessed as swelling thickness at 100 mg/kg, po after 270 mins; format: functional; summary of the method: as §1
Mus musculus [35] = test: Antiinflammatory activity against carrageenan-induced paw edema in Swiss albino mouse assessed as swelling thickness at 200 mg/kg, po after 180 mins; format: functional; summary of the method: as §1
Mus musculus [36] = test: Inhibition of carrageenan-induced paw edema in Swiss albino mouse at 100 mg/kg, po after 180 mins relative to control; format: functional; settings: 3 h; summary of the method: as §1
Mus musculus [37] = test: Acute toxicity in Swiss albino mouse assessed as lethal effect at 200 mg/kg/day, po after 72 hrs; format: organism-based; set-up: route oral; settings: in vivo; summary of the method: as §6
Mus musculus [38] = test: Inhibition of carrageenan-induced paw edema in Swiss albino mouse at 100 mg/kg, po after 90 mins relative to control; format: functional; settings: 1.5 h; summary of the method: as §1
Mus musculus [39] = test: Gastric-ulcerogenic effect in Swiss albino mouse assessed as lesions at 25 mg/kg, po; format: functional, organism-based; set-up: dose 25 mg/kg; summary of the method: as §3

SMILES | Activity (Mus musculus [1]) | Activity (Mus musculus [2]) | Activity (Mus musculus [3]) | Activity (Mus musculus [4]) | Activity (Mus musculus [5]) | inhibition in vivo at 50 mg/kg (Mus musculus [6]) [%] | inhibition in vivo at 200 mg/kg (Mus musculus [7]) [%] | Activity (Mus musculus [8]) | inhibition in vivo at 100 mg/kg (Mus musculus [9]) [%] | Activity (Mus musculus [10]) | Activity (Mus musculus [11]) | inhibition in vivo at 50 mg/kg (Mus musculus [12]) [%] | Activity (Mus musculus [13]) | Activity (Mus musculus [14]) | inhibition in vivo at 50 mg/kg (Mus musculus [15]) [%] | Activity (Mus musculus [16]) | Activity (Mus musculus [17]) | Activity (Mus musculus [18]) | Activity (Mus musculus [19]) | Activity (Mus musculus [20]) | also measured
CCS(=O)(=O)c1nc(-c2ccc(Br)cc2)n[nH]1 | 62.8 10^-2mm | 35.9 | Active | 50.6 | 54.6 10^-2mm | 35.2 | 1.6 | 68.5 10^-2mm | 22.3 | 57.4 10^-2mm | 67.8 10^-2mm | 24.2 | 49.9 10^-2mm | Non-toxic | 30.2 | 32.1 10^-2mm | 43.5 10^-2mm | Non-toxic | 76.2 10^-2mm | 50.4 10^-2mm | inhibition in vivo at 50 mg/kg (Mus musculus [21]): 26.8%; Activity (Mus musculus [22]): 49.1 10^-2mm; Activity (Mus musculus [23]): Non-toxic; Activity (Mus musculus [24]): 40.9; Activity (Mus musculus [25]): 75.1 10^-2mm; inhibition in vivo at 100 mg/kg (Mus musculus [26]): 25.6%; inhibition in vivo at 100 mg/kg (Mus musculus [27]): 27.5%; inhibition in vivo at 50 mg/kg (Mus musculus [28]): 30%; Activity (Mus musculus [29]): Active; Activity (Mus musculus [30]): 38.3 10^-2mm; Activity (Mus musculus [31]): 35.2; Activity (Mus musculus [32]): 40.4 10^-2mm; inhibition in vivo at 25 mg/kg (Mus musculus [33]): 20.4%; Activity (Mus musculus [34]): 45.7 10^-2mm; Activity (Mus musculus [35]): 61.5 10^-2mm; inhibition in vivo at 100 mg/kg (Mus musculus [36]): 25.6%; Activity (Mus musculus [37]): Non-toxic; inhibition in vivo at 100 mg/kg (Mus musculus [38]): 28.3%; Activity (Mus musculus [39]): Active
CS(=O)(=O)c1nc(-c2ccc(Cl)cc2)n[nH]1 | 62.8 10^-2mm | 29.4 | Active | 46.8 | 55.2 10^-2mm | 18 | 8.9 | 69.4 10^-2mm | 21.4 | 59.4 10^-2mm | 69.5 10^-2mm | 26.1 | 51.2 10^-2mm | Non-toxic | 42.8 | 37.5 10^-2mm | 46.2 10^-2mm | Non-toxic | 76.1 10^-2mm | 50.2 10^-2mm | inhibition in vivo at 50 mg/kg (Mus musculus [21]): 22.2%; Activity (Mus musculus [22]): 47.9 10^-2mm; Activity (Mus musculus [23]): Non-toxic; Activity (Mus musculus [24]): 42.8; Activity (Mus musculus [25]): 75.4 10^-2mm; inhibition in vivo at 100 mg/kg (Mus musculus [26]): 34.5%; inhibition in vivo at 100 mg/kg (Mus musculus [27]): 25.6%; inhibition in vivo at 50 mg/kg (Mus musculus [28]): 30.3%; Activity (Mus musculus [29]): Active; Activity (Mus musculus [30]): 42.8 10^-2mm; Activity (Mus musculus [31]): 31; Activity (Mus musculus [32]): 43.6 10^-2mm; inhibition in vivo at 25 mg/kg (Mus musculus [33]): 16.7%; Activity (Mus musculus [34]): 46.2 10^-2mm; Activity (Mus musculus [35]): 65.8 10^-2mm; inhibition in vivo at 100 mg/kg (Mus musculus [36]): 16.9%; Activity (Mus musculus [37]): Non-toxic; inhibition in vivo at 100 mg/kg (Mus musculus [38]): 16.3%; Activity (Mus musculus [39]): Active
